Compound activity deposited in PubChem BioAssay by several laboratories.
CYP2C19 activ: activators of human cytochrome P450 2C19. recombinant CYP2C19, luciferin-H EGE luminescence; stronger effect = higher value; 0 = fully inhibited enzyme, 1 = untreated enzyme. activation factor at 5 µM. 96,000 tested, under 10 active. AID 1025;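 active = activation factor of at least 2 at 5 µM in the primary screen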;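 also: 0 = wells with 2.5 mM tranylcypromine and 1 = vehicle-only wells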
Cav32 inh: inhibitors of human Cav3.2 T-type calcium channel | B-score at 10 µM | Cav3.2-expressing cells, Fluo-4 calcium fluorescence FDSS; stronger effect = lower value | AID 449739 | 4% of 100,000 active | O95180;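 active = single-dose well whose peak fluorescence ratio is a statistical outlier from its plate by either plate-standardised score or position-corrected B-score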
CYP2C9 act: CYP2C9 (human) activation. activation factor at 5 µM. 1.4% of 96,000 active. recombinant CYP2C9, luciferin-H conversion, luminescence; stronger effect = higher value; factor 1 = untreated enzyme, 0 = blocked. P11712;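 active = activation factor of 2 or more for CYP2C9 at a 5 µM dose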;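 also: 0 = sulfaphenazole-blocked wells and 1 = vehicle-only wells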
Target sequence (P11712 whole entry, looked up): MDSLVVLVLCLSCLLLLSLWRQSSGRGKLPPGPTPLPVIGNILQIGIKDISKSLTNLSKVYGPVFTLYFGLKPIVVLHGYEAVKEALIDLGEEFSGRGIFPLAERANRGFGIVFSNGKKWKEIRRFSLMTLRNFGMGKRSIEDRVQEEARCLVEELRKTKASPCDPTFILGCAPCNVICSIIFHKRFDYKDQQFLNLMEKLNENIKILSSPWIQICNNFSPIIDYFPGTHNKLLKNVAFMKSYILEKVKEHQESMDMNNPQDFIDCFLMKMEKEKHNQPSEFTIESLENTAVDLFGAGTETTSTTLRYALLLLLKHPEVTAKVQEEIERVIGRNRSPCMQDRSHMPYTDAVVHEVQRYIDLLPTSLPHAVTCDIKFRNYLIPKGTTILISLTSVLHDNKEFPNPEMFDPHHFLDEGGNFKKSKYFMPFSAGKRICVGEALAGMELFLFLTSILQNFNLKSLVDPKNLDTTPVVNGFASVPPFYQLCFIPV
CYP2C19 inh: human CYP2C19 inhibition; CYP2C19 Supersomes, luciferin-H EGE luminescence, 30 min; 21% of 96,000 active; AID 778; inhibition, % at 5 µM;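 active = CYP2C19 inhibition above a set limit at 5 µM in the primary screen, cut at about 50% in these data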;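 also: plate controls were negative control wells for no effect and 2.5 mM tranylcypromine positive control for full effect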
Rev-RRE block: inhibitors of HIV-1 Rev-RRE RNA interaction. P05866. Rev peptide-RRE RNA binding, FRET. inhibition, % at 8 µM. 0.79% of 97,000 active. AID 704;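 active = inhibition above the screen-wide mean plus 3 SD, cut at about 35% in these data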;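 also: 0% = median DMSO wells and 100% = median Neomycin B control wells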
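assay system = Cy5-tagged RRE RNA duplex with fluorescein-tagged Rev peptide | incubation = 5 + 15 min at 25 °C | also added = labelled Rev peptide | measure = % inhibition of FRET ratio versus controls | benchmarks = DMSO wells as 0% and neomycin B wells as 100% inhibition | measured by = FRET fluorescence readout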
CYP2C9 inh: inhibitors of human CYP2C9; CYP2C9 Supersomes, luciferin-H conversion, luminescence; 20% of 96,000 active; inhibition, % at 5 µM; P11712;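 active = blocking of liver enzyme CYP2C9 beyond about 50% at 5 µM, limit read from the data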
Numbers without * were called inactive. Shown are actives, neighbours in structure and some others; about 27% of the full set was active somewhere.

What do the screens show for `O=C(NC1CCN(Cc2nnnn2CCc2ccccc2)CC1)c1ccccc1F`?
CYP2C19 activ: 1.1; CYP2C9 act: 0.8; CYP2C19 inh: -5.6; Rev-RRE block: -0.8; CYP2C9 inh: 15.5

How did CCCCOC(=O)C(C)c1c(C)[nH]c(=S)[nH]c1=O (stereo unspecified) do in these assays?
CYP2C19 activ: 0.9; Cav32 inh: 1.1; CYP2C9 act: 0.9; CYP2C19 inh: 7.7; Rev-RRE block: 0.1; CYP2C9 inh: 5.8

What do the screens show for `N#CC1=C2SCN(Cc3ccco3)CN2C(=O)CC1c1ccc(Cl)cc1` (stereo unspecified)?
CYP2C19 activ: 0.4; Cav32 inh: 0.989; CYP2C9 act: 0.3; CYP2C19 inh: 61.3*; Rev-RRE block: 9.7; CYP2C9 inh: 70.2*

Results for CC(C)c1ccc(NC(=O)C(c2ccc3c(c2)OCO3)N2CCCCC2)cc1 (stereo unspecified) ?
CYP2C19 activ: 0.9; Cav32 inh: -2.52; CYP2C9 act: 1; CYP2C19 inh: 12.1; Rev-RRE block: 14.7; CYP2C9 inh: 1.4

What do the screens show for `O=C1CCC(=O)N1CN(Cc1ccco1)CN1C(=O)CCC1=O`?
CYP2C19 activ: 1.1; Cav32 inh: -0.732; CYP2C9 act: 1.1; CYP2C19 inh: -11.9; Rev-RRE block: 1.9; CYP2C9 inh: -8.2

What do the screens show for `Cn1c(NC(=O)c2cc(-c3ccc4c(c3)OCO4)nc3ccccc23)cc(=O)n(C)c1=O`?
CYP2C19 activ: 0.7; CYP2C9 act: 0.3; CYP2C19 inh: 29.7; Rev-RRE block: 6.5; CYP2C9 inh: 73.1*

How did COc1ccccc1CN(C(=O)c1ccco1)C(C(=O)NC1CCCC1)c1ccncc1 (stereo unspecified) do in these assays?
CYP2C19 activ: 0.4; Cav32 inh: 0.315; CYP2C9 act: 0.6; CYP2C19 inh: 62.6*; Rev-RRE block: 6.8; CYP2C9 inh: 41.6

Results for CCn1c(SCC(=O)Nc2cc(C)ccc2C)nc2c(c1=O)SC(C)C2 (stereo unspecified) ?
CYP2C19 activ: 0.8; Cav32 inh: 1.47; CYP2C9 act: 0.2; CYP2C19 inh: 20.2; CYP2C9 inh: 76.2*

What do the screens show for `O=C(N/N=C/c1cccc([N+](=O)[O-])c1)c1ccc2nc[nH]c2c1`?
CYP2C19 activ: 0.8; Cav32 inh: -0.283; CYP2C9 act: 0.5; CYP2C19 inh: 24.2; Rev-RRE block: -1.2; CYP2C9 inh: 50.8*

What do the screens show for `COc1ccc(/C=C/C(=O)NC(=S)NNC(=O)Cc2cccs2)cc1`?
CYP2C19 activ: 1; CYP2C9 act: 0.8; CYP2C19 inh: -4.3; Rev-RRE block: 7.0; CYP2C9 inh: 19.0

What do the screens show for `CCN(CC)c1nc(Nc2ccccc2)nc(Oc2ccc(=O)[nH]n2)n1`?
CYP2C19 activ: 0.9; Cav32 inh: -1.64; CYP2C9 act: 0.8; CYP2C19 inh: 11.3; Rev-RRE block: 3.1; CYP2C9 inh: 23.5

What do the screens show for `CCCCCNC(=O)c1ccccc1SC`?
CYP2C19 activ: 0.4; Cav32 inh: 0.21; CYP2C9 act: 1.3; CYP2C19 inh: 59.3*; Rev-RRE block: 4.4; CYP2C9 inh: -29.0

Results for CCCc1[nH]nc2c1C(c1cc(OC)cc(OC)c1)C(C#N)=C(N)O2 (stereo unspecified) ?
CYP2C19 activ: 0.7; Cav32 inh: -0.404; CYP2C9 act: 0.7; CYP2C19 inh: 34.1; Rev-RRE block: 7.3; CYP2C9 inh: 31.4

What do the screens show for `COc1cccc(NC(=O)N2CCOCC2)c1`?
CYP2C19 activ: 1; Cav32 inh: 0.907; CYP2C9 act: 1; CYP2C19 inh: 0.2; Rev-RRE block: 5.7; CYP2C9 inh: -1.0

What do the screens show for `Cc1cc2cc(CN(Cc3ccco3)C(=O)NCc3ccccc3)c(=O)[nH]c2cc1C`?
CYP2C19 activ: 0.6; Cav32 inh: -7.36*; CYP2C9 act: 0.6; CYP2C19 inh: 39.0; Rev-RRE block: 0.1; CYP2C9 inh: 35.8

What do the screens show for `Cc1c(NC(=O)/C=C/c2cn(-c3ccccc3)nc2-c2ccccc2)c(=O)n(-c2ccccc2)n1C`?
CYP2C19 activ: 0.9; Cav32 inh: -4.54*; CYP2C9 act: 0.6; CYP2C19 inh: 13.3; Rev-RRE block: -0.3; CYP2C9 inh: 36.6

How did O=C(CN1C(=O)CSC1=O)N1CCc2ccccc2C1 do in these assays?
CYP2C19 activ: 1.1; Cav32 inh: -0.756; CYP2C9 act: 1; CYP2C19 inh: -11.2; Rev-RRE block: 9.8; CYP2C9 inh: 2.3

What do the screens show for `O=C(Nc1cccnc1)c1ccc(COc2cc(Cl)ccc2Cl)o1`?
CYP2C19 activ: 0.3; Cav32 inh: -2.37; CYP2C9 act: 0.4; CYP2C19 inh: 73.9*; Rev-RRE block: 3.5; CYP2C9 inh: 60.2*
